{"source": "ChEMBL document CHEMBL5236607", "about": "“Membrane-Active Cyclic Amphiphilic Peptides: Broad-Spectrum Antibacterial Activity Alone and in Combination with Antibiotics” (J Med Chem, 2022)", "key": {"Pseudomonas aeruginosa [1]": {"test_system": "Pseudomonas aeruginosa", "test": "Synergistic antibacterial activity against Pseudomonas aeruginosa ATCC […] incubated for 24 hrs in presence of tobramycin by checkerboard assay", "type": "functional"}, "Pseudomonas aeruginosa [2]": {"test_system": "Pseudomonas aeruginosa", "test": "Synergistic antibacterial activity against Pseudomonas aeruginosa ATCC […] assessed as fractional inhibitory concentration index incubated for 24 hrs in presence of tobramycin by checkerboard assay", "type": "functional"}, "Pseudomonas aeruginosa [3]": {"test_system": "Pseudomonas aeruginosa", "test": "Synergistic antibacterial activity against Pseudomonas aeruginosa ATCC […] assessed as fractional inhibitory concentration incubated for 24 hrs in presence of tobramycin by checkerboard assay", "type": "functional"}, "Staphylococcus aureus [4]": {"test_system": "Staphylococcus aureus", "test": "Bactericidal activity against methicillin resistant Staphylococcus aureus assessed as reduction in bacterial cells at 4 times MIC after 2 hrs by time kill assay", "type": "functional", "design": "scale not given: the % may be the effect or the level left", "summary_of_the_method": "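Time-kill in Müller–Hinton media. […] Aliquots taken at 0–24 h, serially diluted and plated on MH agar. CFU counted after 24 h at 37 °C. Two independent experiments in triplicate.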"}, "Staphylococcus aureus [5]": {"test_system": "Staphylococcus aureus", "test": "Bactericidal activity against methicillin resistant Staphylococcus aureus assessed as reduction in bacterial cells at MIC after […] by time kill assay", "type": "functional", "design": "scale not given: the % may be the effect or the level left"}, "Staphylococcus aureus [6]": {"test_system": "Staphylococcus aureus", "test": "Induction of resistance development in methicillin resistant Staphylococcus aureus ATCC BAA-1556 assessed as increase in MIC by microtiter plate reader assay", "type": "functional, organism-based", "summary_of_the_method": "(§1)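 Serial passage resistance assay with 2-fold microdilution MICs in 96-well plates. Each passage takes the well with the highest concentration still permitting growth, adjusts it to 0.5 McFarland, and dilutes it to a final 5 × 10^5 CFU/mL for the next passage. Eighteen passages; MIC recorded at each. Triplicate.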"}, "[7]": {"test": "Membrano-lytic effect in bacterial inner membrane mimic DOPC/DOPG (7:3) large unilamellar vesicles assessed as calcein leakage at 50 ug/ml measured after 90 mins by multimode microplate reader assay", "type": "cell membranes", "details": "dose 50.0 µg/ml", "summary_of_the_method": "(§2)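 Calcein (70 mM) loaded into extruded 100 nm LUVs: DOPC:DOPG 7:3 (w/w) as the bacterial mimic, DOPC/cholesterol 10:1 (w/w) as the mammalian mimic. Free dye removed by gel filtration. Liposomes at 40 μM final lipid in PBS mixed 1:1 with peptide (5–50 μg/mL). Fluorescence (ex 490/em 520 nm) read every 10 min for 100 min; Triton X-100 defines 100% release. Triplicate.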"}, "Escherichia coli [8]": {"test_system": "Escherichia coli", "test": "Induction of resistance development in Escherichia coli ATCC BAA-2452 assessed as increase in MIC by microtiter plate reader assay", "type": "functional, organism-based", "summary_of_the_method": "as §1"}, "Pseudomonas aeruginosa [9]": {"test_system": "Pseudomonas aeruginosa", "test": "Synergistic antibacterial activity against Pseudomonas aeruginosa ATCC […] fractional inhibitory concentration incubated for 24 hrs in presence of polymyxin B by checkerboard assay", "type": "functional"}, "Escherichia coli [10]": {"test_system": "Escherichia coli", "test": "Synergistic antibacterial activity against Escherichia coli ATCC 25922 assessed as fractional inhibitory concentration incubated for 24 hrs in presence of tobramycin by checkerboard assay", "type": "functional", "summary_of_the_method": "(§3)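 Checkerboard assay in MH broth. Inoculum from an LB overnight culture set to 0.5 McFarland and diluted 1/150. […] Each agent was also titrated alone. Incubation 24 h at 37 °C. FIC = combination MIC/individual MIC; FICI = sum of the FICs. Triplicate.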"}, "Klebsiella pneumoniae [11]": {"test_system": "Klebsiella pneumoniae", "test": "Synergistic antibacterial activity against Klebsiella pneumoniae ATCC BAA-1705 fractional inhibitory concentration incubated for 24 hrs in presence of meropenem by checkerboard assay", "type": "functional", "summary_of_the_method": "as §3"}, "Pseudomonas aeruginosa [12]": {"test_system": "Pseudomonas aeruginosa", "test": "Synergistic antibacterial activity against Pseudomonas aeruginosa ATCC […] incubated for 24 hrs in presence of polymyxin B by checkerboard assay", "type": "functional", "summary_of_the_method": "(§4)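 Checkerboard assay. Inoculum from an LB overnight culture at 0.5 McFarland, diluted 1/150 in MH media. […] Incubated 37 °C for 24 h. FICI = MIC combination/MIC alone summed over both agents. Triplicate.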"}, "Staphylococcus aureus [13]": {"test_system": "Staphylococcus aureus", "test": "Synergistic antibacterial activity against methicillin resistant Staphylococcus aureus ATCC BAA-1556 assessed as fractional inhibitory concentration index incubated for 24 hrs in presence of tobramycin by checkerboard assay", "type": "functional", "summary_of_the_method": "as §4"}, "Escherichia coli [14]": {"test_system": "Escherichia coli", "test": "Bactericidal activity against Escherichia coli assessed as reduction in bacterial cells at 4 times MIC after 2 hrs by time kill assay", "type": "functional", "design": "scale not given: the % may be the effect or the level left", "summary_of_the_method": "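Samples taken at time points from 0 to 24 h, serially diluted and plated on MH agar. CFU counted after 24 h at 37 °C. Untreated culture served as control. Two independent experiments in triplicate.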"}, "Cell membrane [15]": {"test_system": "Cell membrane", "test": "Membrano-lytic activity against Escherichia coli assessed as membrane atrophy at 4 times MIC after 1 hr by SEM analysis", "type": "subcellular", "summary_of_the_method": "(§5)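 E. coli ATCC BAA-2452 from overnight culture, suspended at 10^7 CFU/mL in 10 mM PBS pH 7.4. […] Fixed in 4% glutaraldehyde in cacodylate buffer pH 7.4 for 3 h at 4 °C, ethanol-dehydrated, HMDS-dried, Au/Pd-coated, then imaged by FE-SEM.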"}, "[16]": {"test": "Membrano-lytic effect in mammalian membrane mimic DOPC/cholesterol (10:1) large unilamellar vesicles assessed as calcein leakage measured at 5 to 50 microg/ml measured after 100 mins by multimode microplate reader assay", "type": "cell membranes", "details": "dose 5-50 µg/ml", "summary_of_the_method": "as §2"}, "Cell membrane [17]": {"test_system": "Cell membrane", "test": "Membrano-lytic activity against Escherichia coli assessed as change in morphology at 4 times MIC after 1 hr by SEM analysis", "type": "subcellular", "summary_of_the_method": "as §5"}, "Cell membrane [18]": {"test_system": "Cell membrane", "test": "Membrano-lytic activity against methicillin resistant Staphylococcus aureus assessed as loss of membrane fluidity at 4 times MIC after 1 hr by SEM analysis", "type": "subcellular"}, "Klebsiella pneumoniae [19]": {"test_system": "Klebsiella pneumoniae", "test": "Synergistic antibacterial activity against Klebsiella pneumoniae ATCC BAA-1705 fractional inhibitory concentration index incubated for 24 hrs in presence of meropenem by checkerboard assay", "type": "functional", "summary_of_the_method": "as §3"}, "Escherichia coli [20]": {"test_system": "Escherichia coli", "test": "Induction of resistance development in Escherichia coli ATCC 25922 assessed as increase in MIC by microtiter plate reader assay", "type": "functional, organism-based"}, "Pseudomonas aeruginosa [21]": {"test_system": "Pseudomonas aeruginosa", "test": "Synergistic antibacterial activity against Pseudomonas aeruginosa ATCC […] fractional inhibitory concentration index incubated for 24 hrs in presence of polymyxin B by checkerboard assay", "type": "functional"}, "Klebsiella pneumoniae [22]": {"test_system": "Klebsiella pneumoniae", "test": "Antibacterial activity against carbapenem resistant Klebsiella pneumoniae ATCC BAA 1705 after 24 hrs by microbroth dilution method", "type": "functional"}, "Klebsiella pneumoniae [23]": {"test_system": "Klebsiella pneumoniae", "test": "Antibacterial activity against Klebsiella pneumoniae ATCC 700603 after 24 hrs by microbroth dilution method", "type": "functional"}, "Staphylococcus aureus [24]": {"test_system": "Staphylococcus aureus", "test": "Synergistic antibacterial activity against methicillin resistant Staphylococcus aureus ATCC BAA-1556 incubated for 24 hrs in presence of levofloxacin by checkerboard assay", "type": "functional", "summary_of_the_method": "as §4"}, "Escherichia coli [25]": {"test_system": "Escherichia coli", "test": "Synergistic antibacterial activity against Escherichia coli ATCC 25922 fractional inhibitory concentration index incubated for 24 hrs in presence of Ciprofloxacin by checkerboard assay", "type": "functional", "summary_of_the_method": "as §3"}, "Escherichia coli [26]": {"test_system": "Escherichia coli", "test": "Synergistic antibacterial activity against Escherichia coli ATCC 25922 fractional inhibitory concentration index incubated for 24 hrs in presence of metronidazole by checkerboard assay", "type": "functional", "summary_of_the_method": "as §3"}, "Staphylococcus aureus [27]": {"test_system": "Staphylococcus aureus", "test": "Synergistic antibacterial activity against methicillin resistant Staphylococcus aureus ATCC BAA-1556 fractional inhibitory concentration incubated for 24 hrs in presence of Ciprofloxacin by checkerboard assay", "type": "functional", "summary_of_the_method": "as §4"}, "Escherichia coli [28]": {"test_system": "Escherichia coli", "test": "Synergistic antibacterial activity against Escherichia coli ATCC 25922 fractional inhibitory concentration incubated for 24 hrs in presence of meropenem by checkerboard assay", "type": "functional", "summary_of_the_method": "as §4"}, "Escherichia coli [29]": {"test_system": "Escherichia coli", "test": "Synergistic antibacterial activity against Escherichia coli ATCC 25922 incubated for 24 hrs in presence of meropenem by checkerboard assay", "type": "functional", "summary_of_the_method": "as §3"}, "Escherichia coli [30]": {"test_system": "Escherichia coli", "test": "Synergistic antibacterial activity against Escherichia coli ATCC 25922 fractional inhibitory concentration incubated for 24 hrs in presence of Ciprofloxacin by checkerboard assay", "type": "functional", "summary_of_the_method": "as §3"}, "Escherichia coli [31]": {"test_system": "Escherichia coli", "test": "Synergistic antibacterial activity against Escherichia coli ATCC 25922 fractional inhibitory concentration incubated for 24 hrs in presence of metronidazole by checkerboard assay", "type": "functional", "summary_of_the_method": "as §3"}}, "note": "Activity calls are given as the source filed them. The rule behind the calls is not given here. Peptide text beside a SMILES is read from it."}
{"smiles": "N=C(N)NCCC[C@@H]1NC(=O)[C@H](CCCNC(=N)N)NC(=O)[C@H](CCCNC(=N)N)NC(=O)[C@H](Cc2c[nH]c3ccccc23)NC(=O)[C@H](Cc2c[nH]c3ccccc23)NC(=O)[C@H](Cc2c[nH]c3ccccc23)NC(=O)[C@H](Cc2c[nH]c3ccccc23)NC(=O)[C@H](CCCNC(=N)N)NC(=O)[C@H](CCCNC(=N)N)NC1=O", "values": [{"measurement": "MIC", "setting": "Pseudomonas aeruginosa [1]", "result": 0.125, "unit": "mg/L"}, {"measurement": "fractional inhibitory concentration index (FICI)", "setting": "Pseudomonas aeruginosa [2]", "result": 0.5}, {"measurement": "FIC", "setting": "Pseudomonas aeruginosa [3]", "result": 0.25}, {"measurement": "Activity", "setting": "Staphylococcus aureus [4]", "result": 100, "unit": "%"}, {"measurement": "Activity", "setting": "Staphylococcus aureus [5]", "result": 100, "unit": "%"}, {"measurement": "Activity", "setting": "Staphylococcus aureus [6]", "result": "inactive"}, {"measurement": "Activity", "setting": "[7]", "result": 100, "unit": "%"}, {"measurement": "Activity", "setting": "Escherichia coli [8]", "result": "inactive"}, {"measurement": "FIC", "setting": "Pseudomonas aeruginosa [9]", "result": 0.125}, {"measurement": "FIC", "setting": "Escherichia coli [10]", "result": 0.25}, {"measurement": "FIC", "setting": "Klebsiella pneumoniae [11]", "result": 0.25}, {"measurement": "MIC", "setting": "Pseudomonas aeruginosa [12]", "result": 0.125, "unit": "mg/L"}, {"measurement": "fractional inhibitory concentration index (FICI)", "setting": "Staphylococcus aureus [13]", "result": 0.5}, {"measurement": "Activity", "setting": "Escherichia coli [14]", "result": 100, "unit": "%"}, {"measurement": "Activity", "setting": "Cell membrane [15]", "result": "Active"}, {"measurement": "Activity", "setting": "[16]", "result": 13, "unit": "%"}, {"measurement": "Activity", "setting": "Cell membrane [17]", "result": "Active"}, {"measurement": "Activity", "setting": "Cell membrane [18]", "result": "Active"}, {"measurement": "fractional inhibitory concentration index (FICI)", "setting": "Klebsiella pneumoniae [19]", "result": 0.5}, {"measurement": "Activity", "setting": "Escherichia coli [20]", "result": "inactive"}, {"measurement": "fractional inhibitory concentration index (FICI)", "setting": "Pseudomonas aeruginosa [21]", "result": 0.375}, {"measurement": "MIC", "setting": "Klebsiella pneumoniae [22]", "result": "> 64", "unit": "mg/L"}, {"measurement": "MIC", "setting": "Klebsiella pneumoniae [23]", "result": "> 64", "unit": "mg/L"}, {"measurement": "MIC", "setting": "Staphylococcus aureus [24]", "result": 1, "unit": "mg/L"}]}
{"smiles": "N=C(N)NCCC[C@@H]1NC(=O)[C@H](CCCNC(=N)N)NC(=O)[C@H](CCCNC(=N)N)NC(=O)[C@H](CCCNC(=N)N)NC(=O)[C@H](Cc2c[nH]c3ccccc23)NC(=O)[C@H](Cc2c[nH]c3ccccc23)NC(=O)[C@H](Cc2c[nH]c3ccccc23)NC(=O)[C@H](Cc2c[nH]c3ccccc23)NC(=O)[C@H](CCCNC(=N)N)NC(=O)[C@H](CCCNC(=N)N)NC1=O", "note": "(cyclo(RRRRRRWWWW))", "values": [{"measurement": "fractional inhibitory concentration index (FICI)", "setting": "Escherichia coli [25]", "result": 0.375}, {"measurement": "fractional inhibitory concentration index (FICI)", "setting": "Escherichia coli [26]", "result": 0.625}, {"measurement": "FIC", "setting": "Staphylococcus aureus [27]", "result": 0.25}, {"measurement": "FIC", "setting": "Escherichia coli [28]", "result": 0.125}, {"measurement": "MIC", "setting": "Escherichia coli [29]", "result": 0.125, "unit": "mg/L"}, {"measurement": "FIC", "setting": "Escherichia coli [30]", "result": 0.125}, {"measurement": "FIC", "setting": "Escherichia coli [31]", "result": 0.125}]}
